# Bioassay records from PubChem BioAssay.
# tim23-1 inh: growth inhibitors of tim23-1 mutant yeast; S. cerevisiae tim23-1 growth, BacTiter-Glo luminescence, 24 h; inhibition, % at 20 µM; 1.3% of 330,000 active;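 active = growth inhibition of the mutant yeast at or above 50%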;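 also: temperature-sensitive mutant grown at 25 °C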
# tim10-1 inh: inhibits growth of tim10-1 mutant yeast. S. cerevisiae tim10-1 ts strain growth, BacTiter-Glo, 24 h. inhibition, % at 20 µM. 2.2% of 330,000 active. AID 463190;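 active = inhibition of at least 40%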;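 also: mutant grown at 25 °C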
# UPR CHOP act: activators of apoptotic arm of unfolded protein response (CHOP); CHO-CHOP luciferase reporter, UPR activation, luminescence; percent of tunicamycin response over DMSO baseline; activation, % at 10 µM; 0.34% of 330,000 active;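 active = at 10 µM dose, activation of 40% or more, normalized to positive control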
#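 assay system = CHO CHOP reporter cells | amount = 500 CHO-CHOP cells per well | buffer or medium = F12 with 10% FBS | incubation = 16-18 h cell attachment, then 6 h compound exposure, 37 °C | detection = luminescence read with Steady-Glo | read-out = percent activation relative to tunicamycin control | controls = tunicamycin high control, DMSO low control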
# XBP1 UPR activ: activators of adaptive arm of unfolded protein response (XBP1) | CHO-XBP1 luciferase reporter, IRE1-XBP1 UPR activation, luminescence; percent of tunicamycin response, DMSO as zero | activation, % at 20 µM | 0.33% of 330,000 active;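 active = versus positive control, 20 µM dose yields 30% or more activation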
#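 Material: IRE1-XBP1 luciferase reporter CHO line / Quantity: one thousand reporter cells per well / Buffer or medium: F12 with 10% serum / Compound: 20 µM single concentration, DMSO 1% / Times: 6 h treatment, 37 °C / Detection: Steady-Glo luciferase glow luminescence, 10 min after reagent addition / Benchmarks: tunicamycin high, DMSO low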
# TIM10 inh: TIM10 yeast growth inhibition; S. cerevisiae TIM10 strain growth, BacTiter-Glo luminescence, 24 h; inhibition, % at 10 µM; 1.4% of 330,000 active; AID 463195;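 active = inhibition of 40% or more at the single tested concentration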;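 also: wild-type TIM10 isogenic control strain grown at permissive 25 °C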
# tim10-1 confirm: confirmation of tim10-1 mutant yeast growth inhibitors; shares compounds with tim10-1 inh; S. cerevisiae tim10-1 ts strain growth, BacTiter-Glo, 24 h; inhibition, % at 20 µM; 56% of 7,400 active;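 active = inhibition of yeast growth at or above a set limit in either of two repeat tests at 20 µM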;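 also: tim10-1 mutant grown at permissive 25 °C to find synthetic lethal compounds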
# Hits are given with their value; - = inactive; . = no result shown. Rows were chosen to be rich in hits. Some 3.9% of all compounds tested hit in one or more screens of this group.
SMILES,tim23-1 inh,tim10-1 inh,UPR CHOP act,XBP1 UPR activ,TIM10 inh,tim10-1 confirm
COc1ccc(C(=O)Nc2ccccc2N2CCOCC2)cc1Br,-,40.3,-,-,-,-
CC(C)Nc1ncnc2c1cnn2Cc1ccc(Cl)cc1,-,43.4,-,-,-,-
O=C(C(Cc1ccccc1)n1cccc1)N1CCN(Cc2ccccc2)CC1 (configuration not stated),-,42,-,-,-,-
C/C(=N\NS(=O)(=O)c1ccc(C(C)(C)C)cc1)c1ccccc1,-,42,-,-,-,43
COc1ccc(C2C3=C(CC(C)(C)CC3=O)Oc3ncn(CC(C)C)c(=N)c32)cc1 (configuration not stated),-,-,-,-,-,.
COc1ccc(-c2noc(C3CCCN(C(=O)CCc4ccccc4)C3)n2)cc1 (configuration not stated),-,42,-,-,-,33
CCOC(=O)C1(Cc2cccc(Cl)c2)CCCN(C(=O)c2c(CC)noc2C)C1 (configuration not stated),-,-,-,-,-,.
Cc1nc([N+](=O)[O-])cn1Cc1cccc([N+](=O)[O-])c1,-,-,-,-,-,.
O=C1CSC(c2cn(-c3ccccc3)nc2-c2cc3ccccc3o2)N1Cc1ccccc1 (configuration not stated),-,-,-,-,-,.
CC(c1ccccn1)N(CCN(C)C)C(=S)Nc1cccc(F)c1 (configuration not stated),-,-,-,-,-,.
Cc1ccccc1NC(=O)c1ccc(F)c(S(=O)(=O)N2CCN(c3ccccn3)CC2)c1,-,41,-,-,-,39
N#Cc1nc(COc2ccc(Cl)cc2Cl)oc1N1CCOCC1,-,41,-,-,-,-
C/C(=N\O)c1ccc2c3ccccc3n(C)c2c1,-,44,-,-,-,-
CCC(C(=O)Nc1nc(C)c(C(=O)OC)s1)c1ccccc1 (configuration not stated),-,42.9,-,-,-,35.6
COc1ccccc1C(=O)NC(=O)COC(=O)CCS(=O)(=O)c1ccc(C)cc1,-,-,-,-,-,.
CCC(C(=O)c1ccc(O)cc1)c1ccccc1 (configuration not stated),-,46,-,-,-,-
Cc1ccc(-c2cnc(C3CC3)o2)cc1S(=O)(=O)Nc1ccccc1,-,41,-,-,-,-
Oc1ccc(/C=N/NC(=S)N/N=C/c2ccc(O)cc2)cc1,-,41,-,-,-,-
COc1cc(-c2nnc(COC(=O)CSc3cc(C)c4ccccc4n3)o2)cc(OC)c1OC,-,40,-,-,-,-
Cc1cc(C)cc(OCCCOc2cccc3cccnc23)c1,-,42,-,-,-,33
COC(=O)C1OC(OC2CC[C@]3(C)C(CC[C@@]4(C)[C@@H]3CC=C3[C@@H]5CC(C)(C)CC[C@]5(C(=O)OC5OC(CO)C(O)C(O)C5O)CC[C@]34C)C2(C)C)C(O)C(O)C1O[C@H]1OCC(O)C(O)C1O (some centres not stated),-,-,-,-,-,.
COc1ccc(Cn2c(-c3ccc(OC)cc3)nc3c(c(=O)c4ccccc4n3C)c2=O)cc1,-,-,-,-,-,.
C/C(=N\NC(=S)NCCc1ccccc1)c1ccc(O)cc1O,-,43,-,-,-,-
Cc1nc(NC(=O)/C=C/c2ccccc2)sc1C(=O)Nc1ccc(Cl)cc1,-,-,-,-,-,.
CC(=O)Oc1ccc(-c2nc(-c3cccnc3)no2)cc1,-,43,-,-,-,49
SMILES,tim23-1 inh,tim10-1 inh,UPR CHOP act,XBP1 UPR activ,TIM10 inh,tim10-1 confirm
CC(C)CCN(C(=O)c1ccc(Br)cc1)c1c(N)n(Cc2ccccc2)c(=O)[nH]c1=O,-,-,-,-,-,.
C=C[C@@H](C)N(Cc1ccc(OC)cc1)S(=O)(=O)N(Cc1ccccc1)[C@H](C=C)C(C)C,-,-,-,-,-,.
CC(C)CCNC(=O)NC(=O)COC(=O)/C=C/c1cccc([N+](=O)[O-])c1,-,42.5,-,-,-,-
CC(C)COc1ccc(CNC(=S)N/N=C/c2ccc([N+](=O)[O-])cc2)cc1,-,-,-,-,-,.
CCOC(=O)c1cnc2c(OC)cccc2c1N1CCN(c2ccccn2)CC1,-,48,-,-,-,-
c1ccc(CNc2nc(-c3cccnc3)nc3ccccc23)cc1,-,-,-,-,-,.
COC(=O)c1c(-c2ccccc2Cl)noc1/C=C/N(C)C,-,40,-,-,-,-
O=C(O)c1cc2ccc3cccc4ccc(c1)c2c34,-,43,-,-,-,-
CC(=O)Oc1ccc(C(=O)O)c(OC(C)=O)c1,-,-,-,-,-,.
CCN(c1ccc(NC(=O)CSCc2c(C)noc2C)cc1)C(C)C,-,-,-,-,-,.
O=C(N/N=C/c1ccco1)c1cc(-c2ccccc2)nc2ccccc12,-,-,-,-,-,.
COc1cccc(-n2cc(-c3ccc(F)cc3)[nH]c2=S)c1,-,46,-,-,-,-
C/C(=N\NC(=S)NCc1ccccc1)c1ccc(C(C)(C)C)cc1,-,42,-,-,-,-
COCCN1Cc2cccc(C(=O)Nc3cccc(C)c3C)c2C1=O,-,-,-,-,-,.
CCNc1ccc(C(=O)OCC(=O)Nc2cc(C)on2)cc1[N+](=O)[O-],-,-,-,-,-,.
CCOC(=O)N1CCN(C(=O)CCc2c(C)nc3c(c(C)nn3-c3ccc(C)c(C)c3)c2C)CC1,-,-,-,-,-,35
COc1cc(C(=O)NC(=S)Nc2ccc(Cl)cn2)cc(OC)c1OC,-,41.7,-,-,-,-
Cc1ccc(/C=N/NC(=O)c2ccncc2)o1,-,-,-,-,-,.
CCn1c2ccccc2c2nc3cc(OC)c(OC)cc3nc21,-,-,-,-,-,.
COc1ccc(C(=O)NCC(c2ccccc2)N2CCCC2)cc1S(=O)(=O)N1CCOCC1 (configuration not stated),-,-,-,-,-,.
CCOc1ccc(N(Cc2ccc(OC)cc2)C(=O)c2ccco2)cc1,-,44,-,-,-,-
CCOC(=O)C1=C(C)N(C)C(=S)N(C)C1c1ccc(OC)cc1 (configuration not stated),-,-,-,-,-,.
CCCCNC(=S)NCc1ccc2[nH]c3c(c2c1)CCCC3,-,40,-,-,-,-
Cc1cc(C)nc(NC(=S)Nc2cccc(F)c2)c1,-,40.5,-,-,-,-
CC(C)CN(C(=O)COC(=O)c1nc(Cl)ccc1Cl)c1c(N)n(Cc2ccccc2)c(=O)[nH]c1=O,-,-,-,-,-,.
SMILES,tim23-1 inh,tim10-1 inh,UPR CHOP act,XBP1 UPR activ,TIM10 inh,tim10-1 confirm
C/C(CC(=O)Nc1ccc(N(C)C)cc1)=N\NC(=O)c1ccc(C(C)(C)C)cc1,-,53,-,-,-,33
Cc1[nH]n(-c2ccccc2)c(=O)c1N=Nc1c(O)cc(S(=O)(=O)N(C)C)c2ccccc12,-,43,-,-,-,-
O=C(CN(C1CCCCC1)S(=O)(=O)c1ccc(F)cc1)Nc1ccc2c(c1)OCO2,-,45,-,-,-,-
Cc1ccc(C(=O)COC(=O)CCN2C(=O)C3C4C=CC(C5CC45)C3C2=O)cc1 (configuration not stated),-,-,-,-,-,.
CCCCCCCCCCS(=O)(=O)N/N=C/c1ccc(O)cc1,-,-,-,-,-,.
O=[N+]([O-])c1ccc(/C=C/c2ccc3cccc([N+](=O)[O-])c3n2)cc1,-,45,-,-,-,-
Cc1[nH]c2ccccc2c1C(O)CN1CCN(c2cccc(C(F)(F)F)c2)CC1 (configuration not stated),-,55,-,-,-,48
